T cruzi inh: blocks replication of Trypanosoma cruzi. T. cruzi beta-gal in NIH3T3, luminescence, 90 h. inhibition, % (no concentration beside the values). 1.4% of 300,000 active. AID 1885;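 active means mean inhibition across valid replicates above about 55%, limit read from the data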;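 further: signal also drops with host cell toxicity which is not excluded here; 0% = plate median of DMSO wells and 100% = zero luminescence signal; higher percent means less beta-gal luminescence so fewer parasites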
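Test system: β-gal T. cruzi (Tulahuen C4) inside NIH/3T3 cells / Quantity: 5,000 cells/well / Measured by: luminescence from GalScreen with 0.05% NP40, read after 60 min / Medium: DMEM plus 2% FBS / Measure: parasite load inhibition, % / Reagent: Tulahuen C4 trypomastigotes, 5000/well / Schedule: co-culture of at least 90 h after 3 h attachment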
FID counter: fluorescent intercalator displacement, NS3 helicase counter-screen | DNA fluorescent intercalator displacement, fluorescence | inhibition, % at 7.9 µM | 0.17% of 290,000 active; in the data active means inhibition above about 37%;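 further: 0% = vehicle and 100% = reference compound; higher means more ethidium bromide displaced from hairpin DNA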
MEKK2 mut-MEK5: signal of MEK5 binding to mutant human MEKK2 PB1 domain; percent response, % at 10 µM; bead flow cytometry, Alexa488-MEK5 binding to MEKK2 mutant; 0.35% of 290,000 active; in the data active means percent response above about 24%, passing the limit was not always enough
MEKK2 WT-MEK5: raises or lowers MEK5 binding to wildtype human MEKK2 PB1 domain; bead flow cytometry, Alexa488-MEK5 binding to MEKK2 WT; actives lie on both sides; binding response (% of control), % at 10 µM; 1.1% of 290,000 active; in the data active means binding response below about 67% or above about 130%
MEKK3 PB1 HTS: MEKK3-MEK5 PB1 interaction, increase or decrease. bead-based flow cytometry, Alexa488-MEK5 binding to MEKK3; actives lie on both sides; 0 = blocked by unlabeled MEK5, 100 = vehicle. binding response (% of control), % at 10 µM. 1.4% of 290,000 active;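 active means binding response more than 3 SD above or below the average of its plate-row segment, actives on both sides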;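 further: Alexa488 bead fluorescence after subtracting the streptavidin-only scavenger bead signal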
Target sequence (Q99759 whole entry, looked up): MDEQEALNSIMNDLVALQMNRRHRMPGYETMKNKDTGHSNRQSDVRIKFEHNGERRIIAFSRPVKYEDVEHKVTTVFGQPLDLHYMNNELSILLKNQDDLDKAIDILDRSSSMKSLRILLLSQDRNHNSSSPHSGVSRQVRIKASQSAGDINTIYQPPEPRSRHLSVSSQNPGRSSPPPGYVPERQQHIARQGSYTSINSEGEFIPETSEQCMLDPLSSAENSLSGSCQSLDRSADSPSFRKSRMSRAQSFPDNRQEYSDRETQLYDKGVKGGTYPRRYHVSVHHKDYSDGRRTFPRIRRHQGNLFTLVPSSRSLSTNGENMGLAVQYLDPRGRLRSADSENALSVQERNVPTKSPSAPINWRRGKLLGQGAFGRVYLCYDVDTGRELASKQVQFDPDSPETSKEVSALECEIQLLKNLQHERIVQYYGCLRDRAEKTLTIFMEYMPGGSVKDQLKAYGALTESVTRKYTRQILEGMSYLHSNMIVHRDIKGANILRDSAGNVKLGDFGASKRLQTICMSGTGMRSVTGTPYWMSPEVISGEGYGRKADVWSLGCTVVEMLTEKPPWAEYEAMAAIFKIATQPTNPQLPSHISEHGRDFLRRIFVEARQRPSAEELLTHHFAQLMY
NS3 helicase inh: blocks Hepatitis C virus NS3 helicase unwinding. NS3 helicase DNA unwinding, Cy5 molecular beacon fluorescence. inhibition, % at 10.9 µM. 0.56% of 290,000 active;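 active means inhibition above the mean of all tested compounds plus 3 SD, set per campaign, cut at about 35% in these data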;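 further: 0% = DMSO wells and 100% = thioflavine S control wells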
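assay system = NS3 helicase fragment of HCV | buffer or medium = MOPS pH 6.5, MgCl2, DTT, Tween20, BSA | timing = 60 min unwinding reaction at 25 °C after ATP addition | signal = Cy5 beacon fluorescence read at start and 1 h | read-out basis = % inhibition of unwinding | control set = low DMSO, high thioflavine S at 110 µM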
The depositor's hits bear a star; x = no result shown; [ ] = another dose, or the depositor's remark. Shown are actives, neighbours in structure and some others; about 4.1% of the full set was active somewhere.

SMILES	T cruzi inh	FID counter	MEKK2 mut-MEK5	MEKK2 WT-MEK5	MEKK3 PB1 HTS	NS3 helicase inh
CC(C)C(=O)N1CCN(c2ccccc2NC(=O)c2ccc([N+](=O)[O-])o2)CC1	56*	-28	2	95	97	16
O=C(CNc1cccc(S(=O)(=O)N2CCCC2)c1)Nc1ccc(F)cc1F	4	x	x	x	x	x
Cc1cc(C)c(C#N)c(SCC(=O)c2ccc(Cl)cc2Cl)n1	75*	-1	-3	97	99	-8
Nc1nn(S(=O)(=O)c2ccccc2)cc1-c1cccc([N+](=O)[O-])c1	57*	3	13	106	106	1
O=C1[C@H]2[C@@H](c3ccc(Cl)cc3)N3C(=O)N(c4cccc(Br)c4)C(=O)[C@@]3(Cc3ccc(Cl)cc3)[C@H]2C(=O)N1C1CCCCC1	65*	-9	-2	101	100	14
CCN1CCN(c2cc(C)c3cc(NC(=S)N4CCN(c5ccccc5)CC4)ccc3n2)CC1	58*	21	8	121	101	-60
Cc1nccn1CCCNC(=O)CC1C(=O)NCCN1Cc1ccc(F)cc1Cl (configuration not stated)	-13	1	1	106	95	-15
CCC(=O)N1CCN(c2ccccc2NC(=O)c2ccc([N+](=O)[O-])o2)CC1	23	-24	-2	96	101	4
Cc1cnc(C(=O)Nc2cccc3ncccc23)cn1	-8	-2	0	102	102	-7
O=C(Nc1ccccc1O)c1ccc(NC(=O)C2CC2)cc1	-16	-4	4	104	101	-1
Cc1cc(F)ccc1S(=O)(=O)N1CCCOC1CNC(=O)C(=O)NCc1ccncc1 (configuration not stated)	10	-13	7	102	101	3
COc1ccc(OCC(=O)Nc2c(C(=O)N(CCN(C)C)Cc3ccco3)oc3ccccc23)cc1	53	41*	5	117	100	-73
COC(=O)c1ccc(NS(=O)(=O)c2ccc(-c3cc(C)no3)s2)cc1	-20	-24	-4	99	102	-4
O=C(Nc1cc(Sc2ccccn2)cc([N+](=O)[O-])c1)c1cccc(Cl)c1	59*	9	1	114	125	-2
COc1cc(CN2CCCC(C(=O)Nc3cccc(-n4cccn4)c3)C2)ccc1F (configuration not stated)	61*	18	10	117	103	-14
COc1ccccc1CN1CCC(CNS(=O)(=O)c2cc(-c3onc(C)c3C)ccc2OC)CC1	35	44*	1	111	100	-62
COc1c(C)cc(S(=O)(=O)NCc2ccco2)c(C)c1C	2	-7	0	102	101	1
CCCC(=O)NC(c1ccccc1OC)c1ccc2cccnc2c1O (configuration not stated)	81*	-28	-8	88	108	22
O=C(Nc1ccccc1F)c1ccc([N+](=O)[O-])s1	65*	6	-7	88	94	-4
O=C(/C=C/c1ccco1)Nc1nc(-c2ccccn2)cs1	60*	-13	-1	94	103	13
Cc1[nH]c2ccccc2c1CCN(Cc1cccnc1)C(=S)Nc1ccc(F)cc1	41	-7	-2	103	111	-14
CCOc1cc(/C=N/Nc2ccccc2Cl)ccc1OCC(=O)O	x	-27	-4	98	100	53*
Cc1ccc(CNC(=O)C2CCC(=O)N2C(C)C)cc1 (configuration not stated)	-6	0	4	114	105	-1
CCOC(=O)c1cnn(C)c1NC(=O)c1ccc(Cl)cc1Cl	-6	-6	-7	101	101	-1
Cc1nn2c(NCc3ccccn3)cc(C(C)(C)C)nc2c1-c1ccccc1	57*	-3	-3	87	91	-8
SMILES	T cruzi inh	FID counter	MEKK2 mut-MEK5	MEKK2 WT-MEK5	MEKK3 PB1 HTS	NS3 helicase inh
COc1ccc(C(=O)CSc2nnc(CNC(=O)c3ccccc3F)n2C)cc1OC	-13	-26	3	104	97	-3
N#CCCn1cc(/C=N/NC(N)=S)c(-c2ccc(-c3ccccc3)cc2)n1	63*	-20	-15	61	62	-16
CCOc1ccc(S(=O)(=O)Nc2ccc(C(=O)NCC(c3ccco3)N3CCCCC3)cc2)cc1 (configuration not stated)	-20	x	x	x	x	x
O=C(NCC1CCCN(Cc2ccc3nonc3c2)C1)c1cccc(C(F)(F)F)c1 (configuration not stated)	58*	7	-7	103	106	-2
CCOC(=O)c1oc2ccc(Br)cc2c1COC(=O)C1=COCCO1	3	x	x	x	x	x
O=C1N/C(=N\N=C\c2cccnc2)SC1Cc1ccc(SC(F)F)cc1 (configuration not stated)	62*	-5	-1	94	96	6
CCCCN1C(=O)C(=O)N(CC(=O)Nc2sc(CC)cc2C(=O)OCC)C1=O	2	x	x	x	x	x
CSc1ccccc1OCc1cc(C(=O)NC2CCOC(C)(C)C2)no1 (configuration not stated)	-18	-8	6	103	103	7
CC1CCCCN1CCCNC(=O)C1CCN(c2nnc(-n3cccc3)s2)CC1 (configuration not stated)	13	0	22	150*	100	-58
COc1ccccc1C1CC(c2ccco2)=NN1S(C)(=O)=O (configuration not stated)	-7	4	17	29*	97	0
CCN(CC)C(=O)NC1CC(=O)N(c2ccc(OC)cc2)C1 (configuration not stated)	-16	-6	-1	97	82	4
Cc1cc(C)c(Nc2cc(S(=O)(=O)O)c(N)c3c2C(=O)c2ccccc2C3=O)c(C)c1	x	44*	-18	77	94	24
O=C(COC(=O)c1ccc2c(c1)C(=O)N(c1cccc3ncccc13)C2=O)c1ccc(Cl)cc1	-3	-3	-2	80	70*[inhibitor]	-6
Cc1cccc(-c2nc(NCCCN3CCOCC3)c3ccccc3n2)c1	17	53*	13	118	106	22
Cn1c2ccccc2c(=O)c2ccc(C#CC3(O)CCCCC3)cc21	11	-28	-2	99	101	4
COc1ccc(C[C@H]2CN3C(=NC[C@@H]3Cc3ccccc3)N2C[C@H](C)NC(=O)CCC2CCCCC2)cc1	21	x	7	92	109	x
CN(C(=O)CSC1=Nc2ccccc2C2=NC(c3ccccc3)C(=O)N12)C1CCCCC1 (configuration not stated)	20	-25	3	98	100	5
Cc1ccc(C(=O)N/N=C\c2ccc([N+](=O)[O-])o2)cn1	58*	-9	0	99	101	28
COc1ccc(CNc2ncnc3cc(Cl)ccc23)cc1OC	17	1	5	101	101	3

Screening results as filed in PubChem BioAssay.
